# Compound activity as filed in PubChem BioAssay.
# PAD4 FP inh: PAD4 (human) enzyme inhibition. Q9UM07. recombinant PAD4, RCA probe fluorescence polarization. inhibition, % at 6.36 µM. hit rate 0.41% among 330,000;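 active means percent inhibition above a cutoff equal to the mean of all tested compounds plus 3 SD, cut at about 15% in these data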;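 further: 0% = PAD4 with RCA probe and DMSO and 100% = probe without PAD4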
# GSTO1 counter: counter-screen for RBBP9 inhibitors: inhibitors of human GSTO1; P78417; recombinant GSTO1, activity-based probe fluorescence polarization; inhibition, % at 5.96 µM; hit rate 1.1% among 300,000;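 active means inhibition above the campaign mean inhibition plus 3 SD, cut at about 35% in these data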;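 further: 0% = GSTO1-1 with DMSO and 100% = wells lacking GSTO1-1 enzyme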
# Target sequence (P78417 whole entry, looked up): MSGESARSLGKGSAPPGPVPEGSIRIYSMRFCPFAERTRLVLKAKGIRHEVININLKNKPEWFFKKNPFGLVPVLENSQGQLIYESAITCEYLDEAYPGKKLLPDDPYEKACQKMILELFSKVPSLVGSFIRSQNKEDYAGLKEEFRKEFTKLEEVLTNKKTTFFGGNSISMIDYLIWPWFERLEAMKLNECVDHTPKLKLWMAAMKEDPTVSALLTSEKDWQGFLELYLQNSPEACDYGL
# PRMT1 inh: blocks human protein arginine methyltransferase 1. inhibition, % at 2.79 µM. hit rate 1.3% among 370,000. AID 652257. Q99873. recombinant PRMT1, activity-based probe fluorescence polarization;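 active means inhibition above about 21% made by adding two undisclosed values, limit read from the data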
# Target sequence (Q99873 whole entry, looked up): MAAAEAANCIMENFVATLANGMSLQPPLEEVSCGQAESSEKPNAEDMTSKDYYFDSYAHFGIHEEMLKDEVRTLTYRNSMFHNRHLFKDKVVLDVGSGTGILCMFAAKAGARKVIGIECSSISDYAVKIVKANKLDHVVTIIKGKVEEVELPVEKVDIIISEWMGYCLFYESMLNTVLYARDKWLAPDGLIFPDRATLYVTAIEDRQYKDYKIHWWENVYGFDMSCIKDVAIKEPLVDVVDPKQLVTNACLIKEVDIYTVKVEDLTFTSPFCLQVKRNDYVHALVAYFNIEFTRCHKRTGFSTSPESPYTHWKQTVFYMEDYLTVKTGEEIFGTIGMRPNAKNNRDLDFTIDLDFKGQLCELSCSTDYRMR
# TDP2 inh: blocks human TDP2 phosphodiesterase activity; O95551; recombinant TDP2, T5PNP hydrolysis, p-nitrophenol absorbance 415 nm; inhibition, % at 12.8 µM; hit rate 0.34% among 370,000;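 active means inhibition above the mean of all tested compounds plus 3 SD, set per campaign, cut at about 25% in these data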;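 further: 0% = DMSO with enzyme and 100% = buffer with substrate but no TDP2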
#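 System – recombinant human TDP2 · Amount – 120 nM TDP2 per well · Buffer or medium – Mg2+-containing Tris-HCl buffer, pH 7.5 · Reagent – T5PNP substrate, 5 mM · Dosing – 12.8 µM single point, 1% DMSO · Incubation – 2 h at 37 °C · Measured by – epi absorbance · Read-out basis – percent inhibition · Benchmarks – high control without enzyme, low control DMSO plus TDP2 · Repeats – singlicate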
# Apaf-1 inh: blocks human Apaf-1 apoptosome activity; O14727; reconstituted apoptosome caspase-3 activity, DEVD-Rh110 fluorescence; inhibition, % at 20 µM; hit rate 0.71% among 330,000; AID 489030; active means inhibition of at least 40% at 20 µM;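 further: plate controls were DMSO wells for no effect and DEVD-CHO caspase inhibitor wells for full effect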
#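 Material: biochemical Apaf-1 apoptosome reconstitution. Medium: Hepes buffer, pH 7.5. Also added: cytochrome c activation, bis-DEVD rhodamine 110 substrate. Timing: 30 min compound preincubation, 50 min activation, room temperature. Measured by: rhodamine 110 fluorescence at Ex 480/Em 540 nm.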
# Apaf-1 inh conf: Apaf-1 inhibition, single-dose confirmed; shares compounds with Apaf-1 inh; reconstituted apoptosome, caspase-3 DEVD-Rh110 fluorescence; AID 504614; hit rate 25% among 1,800; inhibition, % at 20 µM;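 active means mean inhibition of at least 40% at 20 µM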;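 further: plate controls were DMSO wells for no effect and DEVD-CHO caspase inhibitor control wells for full effect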
# Rh110 interf inh: counter-screen for Apaf-1 inhibitors: fluorescence interference; shares compounds with Apaf-1 inh; Rh110 fluorescence interference, quenched caspase reaction; activation (fluorescence interference), % at 20 µM; 1,800 tested, under 10 active; AID 504615;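 active means signal rise of 40% or more at 20 µM, treated as a fluorescence artifact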
# Apaf1 inh interf: shows fluorescence interference in the Apaf-1 inhibitor assay format; fluorescence interference counterscreen, Apaf-1 assay format; 460 tested, under 10 active; IC50, µM; shares compounds with Apaf-1 inh; AID 588538; call rule not given here
# Active calls of the source: *; · = no result given; ! = not confirmed by another sample. A selection: hits, their analogues and other compounds. The true share with any hit is near 2.6%.
SMILES,PAD4 FP inh,GSTO1 counter,PRMT1 inh,TDP2 inh,Apaf-1 inh,Apaf-1 inh conf,Rh110 interf inh,others
CCCCn1nnnc1C(c1cc2ccccc2o1)N1CCN(c2ncccc2C#N)CC1 (stereo unspecified),·,·,-2,-8,·,·,·,
Cc1cc(C(=O)N/N=C2\CC(=O)c3ccccc32)c(C)n1-c1ccc(F)cc1,-5,55*,2,17,69*,22,-2,
CC1CC(C)CN(C(=O)CSc2nnc(N)s2)C1 (stereo unspecified),-2,-3,-2,10,0,·,·,
COC(=O)CSc1nnc(-c2cccs2)o1,·,·,1,-5,·,·,·,
O=[N+]([O-])c1c(Nc2ccc(O)cc2)cc(N2CCOCC2)c2nonc12,4,-4,6,6,30,·,·,
N#Cc1c(NCCCO)nc(NCc2ccccc2)c2c1CCN(Cc1ccccc1)C2,-23,17,5,-13,69*,21,2,
CC(/C=N/n1c(-c2cc(C)[nH]n2)n[nH]c1=S)=C\c1ccccc1,0,20,1,10,19,·,·,
CCC(CO)Oc1cc(NCc2cccc(Cl)c2)c2ncn(C(C)C)c2c1 (stereo unspecified),-11,·,·,·,73*,37,9,
O=[N+]([O-])c1ccc(C=Nc2cccc3ccccc23)s1,-21,19,·,·,68*,10,-1,
CCOC(=O)C1=C(COCCN)NC(C)=C(C(=O)OC)C1c1ccccc1Cl (stereo unspecified),-5,6,-4,6,49*!,8,-10,
CCC(CO)Oc1cc(NCc2cccnc2)c2ncn(C(C)C)c2c1 (stereo unspecified),-2,·,5,21,63*,25,-1,
CC(=O)N(/N=C1\Sc2ccccc2C1=O)c1ccc(C)cc1C,-44,23,-1,8,43*,25,4,
C[C@H](CO)N1C[C@H](C)[C@@H](CN(C)S(=O)(=O)c2ccc(F)cc2)Oc2ccc(NC(=O)C3CC3)cc2C1=O,2,·,1,3,3,·,·,
C=CC[C@@H](Cc1ccc(F)cc1)C(=O)OC[C@H]1CCCN1C(=O)[C@@H](CC=C)CC(=O)N[C@H](CO)Cc1ccccc1,-6,·,2,-2,41*,19,7,
CCCCCCOc1ccc(N2C(=O)CC(SCCN)C2=O)cc1 (stereo unspecified),3,1,19,-3,20,·,·,
C[C@H]1CN(c2ccc(N3CCNC[C@@H]3C)cc2C#N)CCN1Cc1ccccc1,·,·,-5,0,·,·,·,
COc1ccc2nc(C)cc(N/N=C/c3ccccc3)c2c1,3,·,·,·,50*,4,7,
O=C(c1ccco1)N1CCN(C2=NS(=O)(=O)c3ccccc32)CC1,-4,5,2,1,12,·,·,
Cc1ccccc1NCc1ccc(O)c2ncccc12,-8,0,5,4,-9,·,·,
COCCCC/C(=N\OCCN)c1ccc(C(F)(F)F)cc1,-5,1,2,2,99*!,3,-3,
Cc1ccccc1C(N)=O,·,·,0,-12,·,·,·,
Cc1c(C(=O)N(C)CCOc2ccccc2)oc2c(Cl)cccc12,1,·,0,-8,45*,38,12,
CC(=O)c1ccc2c(c1)c(C#N)c1ccccc1[n+]2[O-],·,·,20,-4,74*,42*,2,Apaf1 inh interf=>100
c1ccc(C[C@H]2CN=C(Nc3ccccc3)N2CCCC2CCCCC2)cc1,-1,·,0,-8,47*,1,3,
COc1ccc2oc(C(=O)N(C)CCOc3ccc(Cl)cc3)c(C)c2c1,0,1,1,-7,20,·,·,
SMILES,PAD4 FP inh,GSTO1 counter,PRMT1 inh,TDP2 inh,Apaf-1 inh,Apaf-1 inh conf,Rh110 interf inh,others
COc1cc(OC)c2c(-c3cccc(-c4ccc(CO)cc4)c3)cc(=O)oc2c1,-4,·,·,·,42*,36,2,
COc1cc(NC(=O)c2ccccc2)c(C)cc1NC(=O)CSc1nnc(-c2ccco2)n1Cc1ccco1,·,·,-2,0,·,·,·,
C[C@@H]1CN([C@H](C)CO)C(=O)Cc2cc(NS(=O)(=O)c3ccc(Cl)cc3)ccc2O[C@H]1CN(C)Cc1ccc(C(F)(F)F)cc1,-2,·,·,·,41*,27,9,
COCC(COS(N)(=O)=O)Cc1ccccc1 (stereo unspecified),2,7,-2,2,1,·,·,
CCCCc1c(C)c(C#N)c2[nH]c3ccccc3n2c1=O,-6,-142,0,2,45*,50*,7,Apaf1 inh interf=>100
CCc1nc2ccc(C(=O)NCCN3CCNC3=O)cn2c1N(C)CCC(C)C,·,·,-4,2,·,·,·,
CC(C)n1cnc2c(N(C)c3ccccc3)nc(N(CCN(C)C)Cc3ccccc3)nc21,3,-1,-1,1,44*,20,12,
CN(CC(=O)Nc1ccc(Cl)c(C(F)(F)F)c1)C(=O)CC1Sc2ccccc2NC1=O (stereo unspecified),-4,-1,-4,-8,51*,47*,19,Apaf1 inh interf=>100
COC(=O)[C@]12C[C@H](CC(=O)NCCC(C)C)C(=O)N(CCc3ccc(OC)c(OC)c3)C1=C[C@H](C1CCCC1)O[C@@H]2C,·,·,-2,0,·,·,·,
CC(C)Cn1c(N)c(C(=O)COC(=O)C2CCCCC2)c(=O)n(C)c1=O,-4,-5,-2,-6,43*,12,6,
CN(CC(=O)Nc1ccc(F)cc1)C(=O)C1CC(=O)N(Cc2ccccc2)C1 (stereo unspecified),-1,2,-7,-8,44*,26,3,
CCC(=O)NNC(=O)c1c(O)c2ccccc2[nH]c1=O,2,-2,-2,0,-4,·,·,
COc1ccc(/C=N/Nc2cc(C)nc3ccc(OC)cc23)c(OC)c1,-3,-4,-4,-3,43*,0,7,
C=CCN1C(=O)[C@H](CC(=O)N2CCC(c3ccccc3)CC2)[C@@]2(C(=O)OCC)CCCC=C12,·,·,-5,-8,·,·,·,
O=C(O)c1ccc(N2C(=O)CC(N3CCN(c4ccc(Cl)cc4)CC3)C2=O)cc1 (stereo unspecified),-4,7,1,19,-1,·,·,
COc1ccc(Cn2nnnc2C(C(C)C)N2CCN(c3ccccc3OC)CC2)cc1 (stereo unspecified),-1,-1,-2,-10,18,·,·,
CN(CCC#N)c1ccc(C=C(C#N)c2ccc(Br)cc2)cc1,·,·,-7,-10,·,·,·,
CCOC(=O)[C@]12CCCC=C1N(CCC1=CCCCC1)C(=O)[C@H](CC(=O)N1CCN(C(=O)C3CC3)CC1)C2,·,·,2,3,·,·,·,
NC[C@@H]1O[C@H](C23CC4CC(CC(C4)C2)C3)Cc2c1ccc(O)c2O,-6,2,-1,-7,42*,3,6,
Cc1ccc(-c2cc3c(nn2)-c2ccccc2C3=O)cc1,-9,17,0,10,27,·,·,
